System: MS2 coat protein
Experiment: apparent Kd, MS2 coat protein; higher = weaker binding; RNA-MaP array; FMN 200 µM where present
Summary of the method: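 Green signal from SNAP-549-labelled MS2 coat protein was normalised to red-channel RNA signal and to the median Fmax of control clusters. The protein was titrated from 0.7 or 1.5 nM, doubling to 3 µM, without and then with constant ligand, over designs transcribed by stalled E. coli RNA polymerase on Illumina sequencing-chip clusters, in 100 mM Tris-HCl pH 7.5, 80 mM KCl, 4 mM MgCl2, BSA, DTT, yeast tRNA and Tween-20. The apparent Kd is the median of filtered per-cluster binding-curve fits.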

[1] = designed as: ON switch for flavin mononucleotide, no ligand
[2] = ligand present: flavin mononucleotide, designed as: ON switch for flavin mononucleotide
[3] = designed as: OFF switch for flavin mononucleotide, no ligand
[4] = ligand present: flavin mononucleotide, designed as: OFF switch for flavin mononucleotide

Sequence	apparent Kd [1]	apparent Kd [2]	apparent Kd [3]	apparent Kd [4]
GCCAGCGCAUGAGGAUAUGCUCCCGUUUCGGGAGCAGAAGGCAUGUCAUAAGACAUGAGGAUCACCCAUGUAGUUAAGAUGGCA	258 nM	13.6 nM		
AUCAGCUGGUCAGGAUAUACGUCACUGCGUCAGCAGUGUGGUAAGAUCACAUGAGGAUCACCCAUGUAGAAGGGACGAGCUGAU			14.5 nM	286 nM
UCUUAUUGCAAGGAUAUGCUUUUUAUUUCUUUUGCAGAAGGUGCAACAUGAGGAUCACCCAUGUUUCCGGGUAU			24.1 nM	59.5 nM
CUAAAUCAUGUAGGAUAUGCAUGGCGAAGCUACGCAGAAGGACAUGAGGAUCACCCAUGUCUCUCCGUCUGCGAACAGACGGAG			19.6 nM	104 nM
AAAAAACAUGAGGAUCACCCAUGUGAGGAUAUCCAAAAGUCAAAGAAAAAGACGAAAAGGAGAAGGCACAAAAA			72.8 nM	84.8 nM
GUGAGGUCAGGAUAUGCAUGGCGGGACUUGCGUCGUGGCGUGCAGAAGGGACAUGAGGAUCACCCAUGUGGAGU			157 nM	238 nM
CUUUUGUGAGGAUAUUAGUAGUAAAUAAAUAAUAUUACUACUGAGAAGGCACAUGAGGAUCACCCAUGUUCCUC			37 nM	302 nM
CCCACGAAAGUCGAACGAUGAUGGAGAAGGACAAUAACAUGACAUGAGGAUCACCCAUGUGCCAUGUAGGAUAUCCAUCAUGGG			7.49 nM	6.78 nM
AUUGUAUAGGAAGGAUAUAGAAUAUUAUUUUAACAUGAGGAUCACCCAUGUAACCUUAUGUGUAGCUAGAAGGUCCAUUUAUUA			99.6 nM	150 nM
AAGUCAGCAGGAUAUGCGAUGUUGGGCUAGGUAGCUUGACCACAUGAGGAUCACCCAUGUAGAAGGGCUGGCUA			17.4 nM	14 nM
GUAUCUUAUGUGAGGAUAUAUUAUGUCUUGGUGUAGUAGAAGGCACAUGAGGAUCACCCAUGUCCUAUUGGUCU			40.9 nM	116 nM
UGUUGUGAACAGAACAUGAGGAUCACCCAUGUGCACUCGUGUAAGGAUAUACAAUCGUAUGGAAAGUAGAAGGUACUAAUUAUG		120 nM		
CCUAGUCACUCACAUGAGGAUCACCCAUGUCGGUGCCGCCGACAGGAUAUCUAAAUGUAAAAUCUAGAGAAGGGUCGAACCAUC	455 nM	609 nM		
CUCAAACAUGAGGAUCACCCAUGUGUUGUCGUGGGAGGAUAUCCCAGUUCGGUGGCGUCGGGAGAAGGCCUAUGUC	141 nM	64.7 nM		
GAUUGACAUGAGGAUCACCCAUGUGAGGAUAUCGGCCGGAUCUUGUUAGCUUCCAUCGCGAGAAGGCACAUAGG			66.1 nM	73.5 nM
CUGCCUUAUGUAGGAUAUGCAUAGCAUUGCUAUGCAGAAGGACAUGAGGAUCACCCAUGUAUGUAAUCAAUACAUAUCUGGCAG			20.4 nM	119 nM
GAUAGGACAGAGAAGGACGUAGCUAGAGAUACUAGCAUUAAGUCCUCAACAUGAGGAUCACCCAUGUAGGAUAUCUGUCCUAUC			6.23 nM	6.71 nM
UGAAAUCAUGUAGGAUAUGCAUGGCGAAGCUACGCAGAAGGACAUGAGGAUCACCCAUGUUAUAGCUACCCGUUACGGUGGCAA			135 nM	155 nM
AUUUUGUCAGGAUAUGAGUAGUAGGACGAAAGUGUUAUUAUUUAGAAGGGACAUGAGGAUCACCCAUGUUCCUC			12.7 nM	16.2 nM

Sequence	apparent Kd [1]	apparent Kd [2]	apparent Kd [3]	apparent Kd [4]
AAAAAAAAAAGACAGGAUAUACAAUAUAUUACAUGAGGAUCACCCAUGUUUUUUUUUUAAUUAAAGUAGAAGGGUCAAAAAAAAAA	52.2 nM	40 nM		
GGACGGAAAGUGAGGAUAUGCUCUACCUCGGUAGAGCAGAAGGCACAUGAGGAUCACCCAUGUGAUUGCUGUUC			27.1 nM	261 nM
UUUAUAUUCAGAGGAUAUUGAUGUUGUAUUUUACAAGAAGGCUGUUUGUUUUGUAAUGUUAUUAUACAUGAGGAUCACCCAUGU	20.6 nM	17.3 nM		
GGAUCAUGAGGAUAUCGAGGUUAGUACAUGAGGAUCACCCAUGUUAUCCAGGUCUCGUUUCGAGAAGGCAUGAUCC			21.5 nM	29.9 nM
GCGAUUUUGUAAGGAUAUACACGAGUUUCAAGUGUAGAAGGUACUUACAUGAGGAUCACCCAUGUAUACAUGGAUAAUAGUCGC	548 nM	84.2 nM		
GCUUGUGUUGAGGAUAUGCGCCGGCUCGCUGGCGCAGAAGGCGGCACAUGAGGAUCACCCAUGUCAGUUCGCGA			27.5 nM	255 nM
GUCAGCUCGUGAGGAUAUACAUGUGCUGGAAACAGCACUAUUAUGUUCACAUGAGGAUCACCCAUGUAGAAGGCACGAGCUGAU			16.2 nM	24.9 nM
CGCGAACAUGAGGAUCACCCAUGUGAAAAACACAGAGGAUAUGUCGCAUGCGUGUAAAAGACAGAAGGCUGUCGCG	45.5 nM	21.9 nM		
UCAUGCAUAGCGAUAUGAUCGAGAGAUCAUGUCGCUAAAUUUAGAAGGACAUGAGGAUCACCCAUGUAGGAUAUGGGAGCAUGC	419 nM	59.3 nM		
GUGCUGCAACGGUGCACGAGACAUGAGGAUCACCCAUGUGACAGAAGGGACUUGUUAAAGGUAGGUCAGGAUAUGUCUUAAAAG	191 nM	53.1 nM		
GCAGCAAUCUAAAACAUGAGGAUCACCCAUGUCGAGAGAUAUGAGGAUAUGCAUCUGAAGAAGAUGCAGAAGGCAUUGUGCUGC	8.1 nM	6.15 nM		
GUAGCAUACCGAGGAUAUCUCAAUAAUAAACAAACAUGAGGAUCACCCAUGUGGCGAAAGCCAAGGGAGAAGGCGGAAUGCUAC	43.1 nM	17.6 nM		
UGUGUUUUUGUGAGGAUAUACUGUUUGUUUUGUUUGUAGAAGGUACAUGAGGAUCACCCAUGUUGUGUUUGGUU			37.5 nM	29.2 nM
UCCUUAUCGGUCAGGAUAUACACCCGUUUCUCCUUGUAGAAGGGACAUGAGGAUCACCCAUGUACAGUACAUCU			20.4 nM	19.1 nM
GGUGGACAUGAGGAUCACCCAUGUGAGGAUAUCGGCUAUCUACUCGCUGACGGCUGCUCGAGAAGGCACAUUGU			70.7 nM	107 nM
UGGUACAUGGGAGGAUAUCCUCAAGAGACAUGAGGAUCACCCAUGUAUUAUAAGCCUAAUGGCAUGGAGAAGGCCCAUGUACCU	467 nM	49 nM		
AAAAACUAAGGAUAUACAUGAGGAUCACCCAUGUAAAAAAUGCAUGGGAAAACCUCAUGUAGAAGGUAGAAAAA			20.6 nM	17.2 nM
CGUUGUGAAGAGGAUAUCCAACAAAGUUGUCAAGGAGAAGGCUUCACAUGAGGAUCACCCAUGUUAUGCCUUAU			18.2 nM	80.2 nM
GACAUGAGGAUCACCCAUGUCCAACCAGAAGGCCAGAAACCAGGCCCUUGUAUCGGGCUUGGGAUGGAGGAUAUGGGCGCCGAA	61.4 nM	31.6 nM		

Sequence	apparent Kd [1]	apparent Kd [2]	apparent Kd [3]	apparent Kd [4]
UUCUAGCUCACAGGAUAUGGGUAUCGACGAUGCCCAGAAGGGUGAUUUGGCACAUGAGGAUCACCCAUGUGGGCGCUUGAAUAU	45 nM	98 nM		
AGGAGGUUAGGAUAUGCUGCUCGUCACUUGCGUGAUGAGUAGCAGAAGGAACAUGAGGAUCACCCAUGUAAAAA			30.2 nM	31.9 nM
AAGUCACAUGAGGAUCACCCAUGUCGUAAACGAUGAGGAUAUAGGAAGAAAAAAAAAAAACUAGAAGGUAUUACAA	59.8 nM	55.9 nM		
AAUUCACAUGAGGAUCACCCAUGUGAGGAUAUGGUUUCGCUGGCCGUAGCCAGUGGAACCAGAAGGCGCGUGAU			56.5 nM	65.2 nM
GGAUAUAUGAAGGGCGAACGCGCACAUGAGGAUCACCCAUGUAGAAGGCGGUCCGCAACGCGGAUCGAGGAUAUAUAGUAUACG			19.1 nM	17.3 nM
UUUCGGCAUGUAGGAUAUGGAUCCGAUUAGGAUUUAGAAGGACAUGAGGAUCACCCAUGUGCAUUUAAUUGGUCAUUACCGUUU			58.5 nM	95.2 nM
ACGACGAAAGUCGAACGAUGUAGCAGAAGGACAUGAGGAUCACCCAUGUCAGCUGUAACAGCCAUGUAGGAUAUGCUACAUCGU			4.29 nM	5.41 nM
AUUCCUAAUGUUAGGAUAUGCGACGGGUGACCGUUGCAGAAGGAACAUGAGGAUCACCCAUGUUUAAUAAAAUC			17.3 nM	111 nM
ACAAGAUCAGGAUAUACAUGAGGAUCACCCAUGUAUAUCCAAAAAGGGCCUUCUACAUGUAGAAGGGAUCUUGU			13.1 nM	12.6 nM
AACAAUCUAUCUGAGGAUAUCAUGUCAAAGACAUGAGGAUCACCCAUGUACCAGGAAACUGGUUAUGAGAAGGCAGAUAGAUUGA	1260 nM	54.8 nM		
AAAAAGUCAGGAUAUGCGAAGGCGUCUGAUAGACGAGGCUAGCAGAAGGGACAUGAGGAUCACCCAUGUAAAGA			27.2 nM	55.1 nM
AGAAGUUUGUAGAAGGACGACUAAUUUGUAUUCGUAGGAUAUACUAUUUACAUGAGGAUCACCCAUGUUUUUAUGGAACAAUGU			11.9 nM	17.2 nM
UUUAUUUCGGCAGGAUAUACAUGUAUAUAUAUUCCCUCAUAUCUUAUUACAUGAGGAUCACCCAUGUAGAAGGGCCUUCUUCUC			206 nM	160 nM
AUCAGCUCGUCAGGAUAUACGUCACUGCUUCGGCAGUGUGGUAAGAUCACAUGAGGAUCACCCAUGUAGAAGGGACGAGCUGAU			38.4 nM	754 nM
UCAUGUUAGCAGGAUAUGCUAUUUAUUUUUUAUGCAGAAGGGCUUACAUGAGGAUCACCCAUGUGUUAGGUUUU			41.8 nM	21.1 nM
GGCUCAUUGACAUUAAUGUGCAGACAGGAUAUCCACCGCGGUUCCUACAUGAGGAUCACCCAUGUGGAGAAGGGUCGCUAAUGG			16.1 nM	43.6 nM
GUUUUACAUGAGGAUCACCCAUGUGAGGAUAUAUUGUUAAUAGUGAUAAUUAUUGGUGGUAGAAGGCGCGUGAU			46.8 nM	39.7 nM
AGGAAGUUAGGAUAUGCUGCUCGUCACUUGCGUGAUGAGUAGCAGAAGGGACAUGAGGAUCACCCAUGUAAAGA			36.8 nM	21.9 nM

From the EternaBench riboswitch data
